Ki data for three molecules are collected here from ChEMBL document CHEMBL1142170, “Mechanism of activation of beta-D-2'-deoxy-2'-fluoro-2'-c-methylcytidine and inhibition of hepatitis C virus NS5B RNA polymerase” (Antimicrob Agents Chemother, 2007).

The nature of assay [1]: Inhibition of HCV NS5B RNA polymerase assessed as incorporation of 32P-UMP into RNA. The arrangement: species or system Hepacivirus hominis. The gist of the method:
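Steady-state Ki against truncated NS5B (wild-type and S282T) on minus IRES template, 27°C, HEPES pH 7.5 with Mg2+/Mn2+/DTT and [α-32P]UTP. For ATP analog, UTP 10, GTP and CTP 100 μM, ATP and inhibitor varied. For CTP analogs, UTP 10, ATP and GTP 100 μM, CTP and inhibitor varied. Membrane-bound product counted, rates fit to competitive inhibition.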

Assay [2] is described as follows: Inhibition of HCV NS5B RNA polymerase S282T mutant assessed as incorporation of 32P-UMP into RNA. The arrangement: species or system Hepacivirus hominis. In outline:
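Purified 21-aa C-terminally truncated NS5B (S282T; wild type for comparison) on minus-IRES template, run in 50 mM HEPES pH 7.5 with 1 mM MgCl2, 0.75 mM MnCl2, 2 mM DTT and [α-32P]UTP at 27°C. Natural substrate and inhibitor were both varied against fixed remaining NTPs (UTP 10 μM, others 100 μM). Product was membrane-captured and counted. Ki was obtained by fitting a competitive inhibition equation.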

Structures are written as SMILES.

In the case of `C[C@@]1(O)[C@H](O)[C@@H](COP(=O)(O)OP(=O)(O)OP(=O)(O)O)O[C@H]1n1ccc(N)nc1=O` [2'-C-METHYLCYTIDINE TRIPHOSPHATE], the Ki came to 1.6 µM in assay [1] and 3.8 µM in assay [2].

Regarding `C[C@@]1(F)[C@H](O)[C@@H](COP(=O)(O)OP(=O)(O)OP(=O)(O)O)O[C@H]1n1ccc(N)nc1=O` [PSI-6130-TP], the Ki in assay [1] is 4.3 µM; in assay [2], 2.5 µM.

As to `C[C@@]1(O)[C@H](O)[C@@H](COP(=O)(O)OP(=O)(O)OP(=O)(O)O)O[C@H]1n1cnc2c(N)ncnc21`, the Ki in assay [1] is 1.5 µM; in assay [2], 21.8 µM.
